Experimental data reported in ChEMBL document CHEMBL1157468, “Design, synthesis, and testing of non-nephrotoxic desazadesferrithiocin polyether analogues” (J Med Chem, 2008).

Assays:
[1] = system: Kidney; experiment: Biodistribution in Sprague-Dawley rat kidney assessed per gram tissue wet weight at 300 umol/kg, po after 1 hr; assay type: ADME, organism-based; conditions: in vivo
Outline: (§1)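 Male Sprague–Dawley rats (250–350 g) got one 300 µmol/kg dose, po or sc. Vehicle was water or the monosodium salt (free acid plus 1 equiv NaOH). Three rats per time point were euthanized by CO2 at 1, 2 or 4 h. Plasma came from citrated cardiac blood; liver, kidney, heart and pancreas were removed. Drug levels were measured by HPLC with UV detection at 310 nm against linear calibration curves (detection limit 0.25 µM).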

[2] = system: Kidney; experiment: Biodistribution in Sprague-Dawley rat kidney assessed per gram tissue wet weight at 300 umol/kg, po after 4 hrs; assay type: ADME, organism-based; conditions: in vivo; outline: as §1
[3] = system: Pancreas; experiment: Biodistribution in Sprague-Dawley rat pancreas assessed per gram tissue wet weight at 300 umol/kg, po after 2 hrs; assay type: ADME, organism-based; conditions: in vivo; outline: as §1
[4] = system: Liver; experiment: Biodistribution in Sprague-Dawley rat liver assessed per gram tissue wet weight at 300 umol/kg, sc after 2 hrs; assay type: ADME, organism-based; conditions: in vivo
[5] = system: Plasma; experiment: Biodistribution in Sprague-Dawley rat plasma at 300 umol/kg, sc after 4 hrs; assay type: ADME, organism-based; conditions: in vivo
[6] = system: Plasma; experiment: Biodistribution in Sprague-Dawley rat plasma at 300 umol/kg, po after 2 hrs; assay type: ADME, organism-based; conditions: in vivo; outline: as §1
[7] = system: Rattus norvegicus; experiment: Iron-clearing efficiency in non-iron-overloaded Sprague-Dawley rat at 50 umol/kg, po after 24 hrs relative to control; assay type: functional
Outline: (§2)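 Male Sprague–Dawley rats (400–450 g), not iron-loaded and bile duct-cannulated, got one dose of 50, 150 or 300 µmol/kg po, or 300 µmol/kg sc. Vehicle was water or the monosodium salt. Bile was collected every 3 h for 24 h and urine at 24 h. Iron was measured by atomic absorption. Efficiency was treated minus control iron excretion, divided by theoretical output (2:1 ligand:iron), as a percent; mean ± SEM.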

[8] = system: Liver; experiment: Biodistribution in Sprague-Dawley rat liver assessed per gram tissue wet weight at 300 umol/kg, sc after 4 hrs; assay type: ADME, organism-based; conditions: in vivo
[9] = system: Rattus norvegicus; experiment: Toxicity in non-iron-overloaded Sprague-Dawley rat assessed as survival at 384 umol/kg/day, po after 10 days by non-renal perfusion protocol; assay type: organism-based; conditions: in vivo, 240 h
Outline: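 Non-iron-loaded male Sprague–Dawley rats (250–300 g) were fasted overnight and gavaged po once daily for 10 days at 384 µmol/kg/day. They were fed about 3 h postdose with 5 h food access, then fasted again. Survival was followed over the exposure. Euthanasia was 24 h after the last dose, with extensive tissue histopathology.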

[10] = system: Kidney; experiment: Biodistribution in Sprague-Dawley rat kidney assessed per gram tissue wet weight at 300 umol/kg, sc after 4 hrs; assay type: ADME, organism-based; conditions: in vivo
[11] = system: Rattus norvegicus; experiment: Iron-clearing efficiency in non-iron-overloaded Sprague-Dawley rat bile assessed as iron excretion at 300 umol/kg, po; assay type: functional; outline: as §2
[12] = system: Rattus norvegicus; experiment: Iron-clearing efficiency in non-iron-overloaded Sprague-Dawley rat at 300 umol/kg, sc after 24 hrs relative to control; assay type: functional; outline: as §2
[13] = system: Rattus norvegicus; experiment: Nephrotoxicity in Sprague-Dawley rat assessed as heavy vacuolized renal tubules at […] for 7 days by renal perfusion studies; assay type: toxicity, organism-based; conditions: in vivo, 168 h, in the assay text read “237 umol/kg” for “273 umol/kg”
Outline: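 Male Sprague–Dawley rats (200–250 g), fasted overnight, got 237 µmol/kg/dose po twice daily (474 µmol/kg/day) for 7 days and were fed about 3 h post-drug. Untreated age-matched rats were controls. One day post-drug, under pentobarbital, kidneys were perfusion-fixed with glutaraldehyde in Tyrode's buffer and embedded in TAAB. 500 nm sections were stained with toluidine blue and examined by light microscopy at 400×.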

[14] = system: Liver; experiment: Biodistribution in Sprague-Dawley rat liver assessed per gram tissue wet weight at 300 umol/kg, sc after 1 hr; assay type: ADME, organism-based; conditions: in vivo
[15] = system: Sapajus apella; experiment: Iron-clearing efficiency in iron-overloaded Cebus apella at 150 umol/kg, po after 2 days relative to control; assay type: functional
Outline: (§3)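 Monkeys (Cebus apella, 3.5–4 kg) were iron-loaded to about 500 mg Fe/kg with iv iron dextran and rested at least 60 days. They then got one 150 µmol/kg dose, po or sc. Feces and urine were collected every 24 h from 4 days before to 5 days after dosing, and iron was measured by flame atomic absorption. Efficiency was the 2-day post-drug iron minus the 4-day pre-drug baseline, divided by theoretical output (2:1 ligand:iron); mean ± SEM.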

[16] = system: Heart; experiment: Biodistribution in Sprague-Dawley rat heart assessed per gram tissue wet weight at 300 umol/kg, sc after 2 hrs; assay type: ADME, organism-based; conditions: in vivo
[17] = system: Plasma; experiment: Biodistribution in Sprague-Dawley rat plasma at 300 umol/kg, po after 1 hr; assay type: ADME, organism-based; conditions: in vivo; outline: as §1
[18] = system: Pancreas; experiment: Biodistribution in Sprague-Dawley rat pancreas assessed per gram tissue wet weight at 300 umol/kg, sc after 1 hr; assay type: ADME, organism-based; conditions: in vivo
[19] = system: Sapajus apella; experiment: Iron-clearing efficiency in iron-overloaded Cebus apella at 150 umol/kg, sc after 2 days relative to control; assay type: functional; outline: as §3
[20] = system: Pancreas; experiment: Biodistribution in Sprague-Dawley rat pancreas assessed per gram tissue wet weight at 300 umol/kg, sc after 4 hrs; assay type: ADME, organism-based; conditions: in vivo
[21] = system: Liver; experiment: Biodistribution in Sprague-Dawley rat liver assessed per gram tissue wet weight at 300 umol/kg, po after 2 hrs; assay type: ADME, organism-based; conditions: in vivo; outline: as §1
[22] = system: Plasma; experiment: Biodistribution in Sprague-Dawley rat plasma at 300 umol/kg, sc after 2 hrs; assay type: ADME, organism-based; conditions: in vivo
[23] = system: Pancreas; experiment: Biodistribution in Sprague-Dawley rat pancreas assessed per gram tissue wet weight at 300 umol/kg, po after 1 hr; assay type: ADME, organism-based; conditions: in vivo; outline: as §1
[24] = system: Heart; experiment: Biodistribution in Sprague-Dawley rat heart assessed per gram tissue wet weight at 300 umol/kg, sc after 1 hr; assay type: ADME, organism-based; conditions: in vivo
[25] = system: Kidney; experiment: Biodistribution in Sprague-Dawley rat kidney assessed per gram tissue wet weight at 300 umol/kg, sc after 2 hrs; assay type: ADME, organism-based; conditions: in vivo
[26] = system: Pancreas; experiment: Biodistribution in Sprague-Dawley rat pancreas assessed per gram tissue wet weight at 300 umol/kg, sc after 2 hrs; assay type: ADME, organism-based; conditions: in vivo
[27] = system: Heart; experiment: Biodistribution in Sprague-Dawley rat heart assessed per gram tissue wet weight at 300 umol/kg, po after 2 hrs; assay type: ADME, organism-based; conditions: in vivo; outline: as §1
[28] = system: Plasma; experiment: Biodistribution in Sprague-Dawley rat plasma at 300 umol/kg, sc after 1 hr; assay type: ADME, organism-based; conditions: in vivo
[29] = system: Kidney; experiment: Biodistribution in Sprague-Dawley rat kidney assessed per gram tissue wet weight at 300 umol/kg, po after 2 hrs; assay type: ADME, organism-based; conditions: in vivo; outline: as §1
[30] = system: Rattus norvegicus; experiment: Iron-clearing efficiency in non-iron-overloaded Sprague-Dawley rat bile assessed as iron excretion at 150 umol/kg, po; assay type: functional; outline: as §2
[31] = system: Liver; experiment: Biodistribution in Sprague-Dawley rat liver assessed per gram tissue wet weight at 300 umol/kg, po after 1 hr; assay type: ADME, organism-based; conditions: in vivo; outline: as §1
[32] = system: Rattus norvegicus; experiment: Iron-clearing efficiency in non-iron-overloaded Sprague-Dawley rat at 300 umol/kg, po after 24 hrs relative to control; assay type: functional; outline: as §2
[33] = system: Liver; experiment: Biodistribution in Sprague-Dawley rat liver assessed per gram tissue wet weight at 300 umol/kg, po after 4 hrs; assay type: ADME, organism-based; conditions: in vivo; outline: as §1
[34] = system: Heart; experiment: Biodistribution in Sprague-Dawley rat heart assessed per gram tissue wet weight at 300 umol/kg, po after 1 hr; assay type: ADME, organism-based; conditions: in vivo; outline: as §1
[35] = system: Rattus norvegicus; experiment: Iron-clearing efficiency in non-iron-overloaded Sprague-Dawley rat bile assessed as iron excretion at 50 umol/kg, po; assay type: functional; outline: as §2
[36] = system: Plasma; experiment: Biodistribution in Sprague-Dawley rat plasma at 300 umol/kg, po after 4 hrs; assay type: ADME, organism-based; conditions: in vivo; outline: as §1
[37] = system: Heart; experiment: Biodistribution in Sprague-Dawley rat heart assessed per gram tissue wet weight at 300 umol/kg, sc after 4 hrs; assay type: ADME, organism-based; conditions: in vivo
[38] = system: Kidney; experiment: Biodistribution in Sprague-Dawley rat kidney assessed per gram tissue wet weight at 300 umol/kg, sc after 1 hr; assay type: ADME, organism-based; conditions: in vivo
[39] = system: Rattus norvegicus; experiment: Toxicity in non-iron-overloaded Sprague-Dawley rat assessed as survival at 63.3 umol/kg/day, po after 30 days by non-renal perfusion protocol; conditions: in vivo, 720 h
[40] = system: Rattus norvegicus; experiment: Iron-clearing efficiency in non-iron-overloaded Sprague-Dawley rat at 150 umol/kg, po after 24 hrs relative to control; assay type: functional; outline: as §2

What does the source list for `COCCOCCOCCOc1ccc(C2=N[C@@](C)(C(=O)O)CS2)c(O)c1`?
Drug uptake [1]: 114 nmol/g; Drug uptake [2]: 10 nmol/g; Drug uptake [3]: 9 nmol/g; Drug uptake [4]: 132 nmol/g; Drug uptake [5]: 5 nmol/g; Drug uptake [6]: 32 nmol/g; Activity [7]: 21.7%; Drug uptake [8]: 67 nmol/g; Activity [9]: Non-toxic; Drug uptake [10]: 34 nmol/g; Activity [11]: >95%; Activity [12]: 8.7%; Activity [13]: Non-toxic; Drug uptake [14]: 339 nmol/g; Activity [15]: 25.4%; Drug uptake [16]: 9 nmol/g; Drug uptake [17]: 64 nmol/g; Drug uptake [18]: 30 nmol/g; Activity [19]: 30.4%; Drug uptake [20]: 13 nmol/g; Drug uptake [21]: 144 nmol/g; Drug uptake [22]: 16 nmol/g; Drug uptake [23]: 25 nmol/g; Drug uptake [24]: 35 nmol/g; Drug uptake [25]: 41 nmol/g; Drug uptake [26]: 30 nmol/g; Drug uptake [27]: 9 nmol/g; Drug uptake [28]: 140 nmol/g; Drug uptake [29]: 69 nmol/g; Activity [30]: >95%; Drug uptake [31]: 159 nmol/g; Activity [32]: 5.5%; Drug uptake [33]: 35 nmol/g; Drug uptake [34]: 17 nmol/g; Activity [35]: >95%; Drug uptake [36]: 2 nmol/g; Drug uptake [37]: 5 nmol/g; Drug uptake [38]: 252 nmol/g; Activity [39]: Non-toxic; Activity [40]: 11.2%
